# Bioassay records deposited in PubChem BioAssay by several laboratories.
# A selection: hits, their analogues and other compounds. The true share with any hit is near 9.3%.
# D1 mod – D1 CRE-luciferase signal change, two-sided – cell-based, HEK293 D1, dopamine EC30, D1 allosteric modulator project, primary screen | D(1A) dopamine receptor (Homo sapiens), P21728 | 58,000 compounds, 5.9% hits | dopamine EC30 potentiation; actives deviate in either direction | B-score at 10 µM;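 active = luminescence count or its row- and column-corrected plate score outside the 99.7% band of the plate's sample wells, on either side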
# PostGolgi yeast – phenotypic screen on post-Golgi transport, primary screen | 98,000 compounds, 0.9% hits | AID 739, 2007 | post-Golgi transport phenotypic cell assay | inhibition, % at 10 µM;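 note: yeast cells grown in 1536-well plates; yeast grown about 18 h at 30C before absorbance read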
# tolC growth inh – growth inhibitors of E. coli tolC mutant, primary screen, strain BW25113 ΔtolC::kan, 384-well; OD615; growth inhibition, % at 10 µM (by protocol); 65,000 compounds, 2.2% hits;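 active = growth inhibition at or above a cutoff equal to the mean over every tested compound plus 3 SD, cut at about 60% in these data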;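 note: growth measured after 20 h incubation at 37 °C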
#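 Test system: tolC-deleted E. coli BW25113 | Medium: LB with kanamycin 50 µg/mL | Compound dosing: Single concentration, 10 µM final per compound | Schedule: 37 °C, 20 h exposure | Measured by: OD at 615 nm | Evaluation: Percent growth inhibition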
# PostGolgi ctrl – growth inhibition of yeast control strain, primary screen, counter-screen for post-Golgi transport modulator project; efflux-deficient yeast background strain, growth absorbance A615, 16 h; inhibition, % at 10 µM; 98,000 compounds, 5% hits
# DAT uptake mod – changed hDAT dopamine uptake under cocaine IC80, either direction, primary screen, cocaine antagonist project, cell-based, LLC-PK1 hDAT, [14C]-dopamine uptake, MLSMR; LLC-PK1 hDAT cells, [14C]-dopamine uptake with cocaine IC80; actives deviate in either direction; Sodium-dependent dopamine transporter (Homo sapiens), Q01959; B-score at 10 µM; 110,000 compounds, 1.3% hits;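 active = Z score or B-score, a plate-position-corrected score, falls beyond the plate's 99.7% confidence bounds, in either direction; inactive = both scores lie inside the 99.7% bounds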;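 note: scored against the spread of the other compound wells on the same plate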
# Target sequence (Q01959 whole entry, looked up): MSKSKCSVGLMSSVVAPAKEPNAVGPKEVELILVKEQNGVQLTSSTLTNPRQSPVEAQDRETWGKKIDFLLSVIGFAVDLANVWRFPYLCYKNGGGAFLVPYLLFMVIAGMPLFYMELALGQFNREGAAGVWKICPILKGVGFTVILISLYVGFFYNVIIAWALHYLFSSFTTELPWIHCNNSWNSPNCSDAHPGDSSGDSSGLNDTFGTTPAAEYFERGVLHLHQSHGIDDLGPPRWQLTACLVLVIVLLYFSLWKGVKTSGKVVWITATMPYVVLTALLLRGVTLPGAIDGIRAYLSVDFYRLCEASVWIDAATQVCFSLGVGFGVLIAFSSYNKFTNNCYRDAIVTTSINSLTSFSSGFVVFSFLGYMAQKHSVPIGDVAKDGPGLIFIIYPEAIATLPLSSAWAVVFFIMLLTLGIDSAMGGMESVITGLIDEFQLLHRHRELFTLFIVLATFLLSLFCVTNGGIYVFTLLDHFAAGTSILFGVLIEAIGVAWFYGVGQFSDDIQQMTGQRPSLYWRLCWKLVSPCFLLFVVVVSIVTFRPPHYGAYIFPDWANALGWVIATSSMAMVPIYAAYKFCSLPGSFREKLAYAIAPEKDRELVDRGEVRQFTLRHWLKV
# E coli WT exp – growth inhibitors of wild-type E. coli, primary screen, strain BW25113, expanded library, OD600 | OD600 absorbance | growth inhibition, % at 100 µM | 98,000 compounds, 0.15% hits;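 active = growth inhibition above about 50% at one test dose, limit read from the data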;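 note: growth measured after 20 h incubation at 37 °C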
# * hit, by the source's call; / = not tested or not shown. Cut-off read from the data, not from the text of the source, unless noted: active = inhibition above about 30%; inactive = the rest.
SMILES,D1 mod,PostGolgi yeast,tolC growth inh,PostGolgi ctrl,DAT uptake mod,E coli WT exp
Cc1ccccc1NS(=O)(=O)c1ccc(NC(=O)CSCc2ccc(Br)cc2)cc1,/,96*,/,91*,0.22,-15
Cc1[nH]nc(N=CC2=C(O)CC(c3ccco3)CC2=O)c1-c1ccc(Cl)cc1 (configuration not stated),/,2,/,22,-0.062,-7
Cc1oc2nc(SCC(=O)NC3CCCCC3)nc(N)c2c1C,0.74,/,14,/,0.46,/
CCc1cc2cc(C(=O)N3CCN(Cc4ccccc4)CC3)sc2s1,0.32,18,98*,35*,2.6*,-7
O=C(/C=C/c1ccccc1)CC(O)(c1ccccc1)C(F)(F)C(F)F (configuration not stated),/,8,/,66*,1,-1
COc1cc2c(cc1OC)-c1cc(N3CCCc4ccccc43)nc(=O)n1CC2,/,-8,35,5,-0.77,5
N#C/C(=C/c1ccc(Sc2nc3ccccc3[nH]2)o1)c1cccc(F)c1,/,2,/,55*,0.99,-18
CC(C)(C)OC(=O)N[C@@H](Cc1ccccc1)c1nnc(S(=O)(=O)Cc2ccccc2)o1,-0.5,17,3,10,-0.0094,1
Cc1c(Cl)cccc1-n1c(SCC(=O)N(C)Cc2ccccc2)nnc1-c1ccncc1,/,5,/,10,3.8*,-11
COc1ccc(N2CCN(Cc3nc(N)nc(Nc4ccccc4OC)n3)CC2)cc1,-0.18,8,21,0,0.81,4
O=S(=O)(Cc1ccccc1)/C1=C(\N2CCOCC2)CCCCCC1,0.56,9,0,40*,-1,-2
COc1cc(OC)cc(C(=O)NNC(=O)NC2CCCCC2)c1,/,/,/,/,-0.03,/
COc1ccc2c(c1)Cc1sc(NC(=O)c3ccco3)nc1-2,/,18,/,5,1.9,-11
Fc1ccc(CSc2nnc(-c3cnccn3)n2Cc2ccco2)cc1,0.67,7,21,16,0.78,1
c1coc(CN(Cc2ccco2)c2ncnc3c2oc2ccccc23)c1,/,/,/,/,1.2,/
Cc1cccc(N2CCN(C(=O)Cc3cn(C)c4ccccc34)CC2)c1C,/,8,/,43*,1.9,-9
c1ccc(Nc2ccccn2)cc1,/,7,/,-5,-1.1,16
COc1cc(OC)c2ccc(=O)oc2c1C(CCN1CCCC1)c1ccc2c(c1)OCO2 (configuration not stated),/,/,/,/,1.1*,/
Cc1ccccc1N(CC(=O)N/N=C/c1ccc(Cl)cc1)C(=O)c1ccccc1,/,8,/,32*,0.97,-10
O=C(OCC(=O)N1CCN(C(=O)c2ccco2)CC1)c1cc(-c2cccc(Br)c2)nc2ccccc12,/,80*,/,72*,2,-8
Cc1cc(C)c(C#N)c(SCS(=O)Cc2ccccc2)n1 (configuration not stated),0.45,-2,55,-1,-0.25,5
CCSc1nccc(-c2nn(-c3ccc(C)cc3)ccc2=O)n1,/,-5,/,15,-0.78,-7
COc1ccc(S(=O)(=O)Cc2ccc(C(=O)N3CCN(c4cccc(C)c4C)CC3)o2)cc1,-0.66,1,21,35*,-0.34,-5
CCOc1ccc(C(=O)/C=C/c2cn(CN3CCN(C)CC3)c3ccccc23)cc1,/,-2,/,32*,0.062,0
COC(=O)C1=C(C)N(CCCC(=O)O)C(=O)NC1c1ccc(C#N)cc1 (configuration not stated),/,/,/,/,-1,/
SMILES,D1 mod,PostGolgi yeast,tolC growth inh,PostGolgi ctrl,DAT uptake mod,E coli WT exp
Cc1cc(OCC(=O)NCc2nc(-c3ccccc3)no2)c(C)cc1Br,-0.14,1,-14,33*,-0.43,-9
COc1ccc(C)cc1NC(=O)c1cnc2scc(C)n2c1=O,-0.6,0,-3,3,-0.87,-9
CCCCc1nc(N2CCOCC2)c(C#N)c2c1COC(C)(C)C2,/,0,13,17,0.13,13
CCOC(=O)C[C@H]1c2ccc(C(F)(F)F)cc2S(=O)(=O)N1C(C)C,/,/,/,/,0.021,/
CCOC(=O)c1ccccc1NC(=O)CSc1nnc(COc2ccccc2C)n1C,-0.28,2,49,38*,1.3,-4
CCOC(=O)CSc1nc(CC)nc2ccccc12,0.74,0,7,4,0.52,3
CC(C)(C)NC(=O)c1ccc(COc2ccccc2Br)o1,0.22,-1,16,33*,1.5,11
O=S(=O)(NCCCN1CCN(c2ccccc2F)CC1)c1cccc2cccnc12,-2.9*,3,-9,-4,1.7,9
O=C(c1ccccc1)c1sc(N2CCCCCC2)nc1-c1ccccc1,/,-5,/,33*,2.1,-22
Clc1cc(Cl)c(OCc2nc(-c3ccccn3)no2)cc1Cl,-1.1,3,-3,13,-0.49,-13
O=c1cc(CN2CCN(c3ccccc3)CC2)c2cc(O)c(-c3ccccc3)cc2o1,-0.015,-6,-5,-6,-0.32,0
CCOc1ccc(Cl)cc1S(=O)(=O)N1CCCC1,-1.5,2,1,7,0.41,6
O=C(C1=C[C@H](c2ccccc2)C[C@H](OCc2ccc(CO)cc2)O1)N1CCN(Cc2ccccc2)CC1,/,/,/,/,2.8*,/
C1=CC2CC1CC2CNCc1ccco1 (configuration not stated),-0.29,-2,-9,-2,-0.71,3
COc1ccc(Cn2cnc3c([N+](=O)[O-])c(C)c(C)cc32)cc1,/,-1,/,12,-0.18,-2
CC(=Nc1ccc(O)cc1)c1sc2ccccc2c1O,-0.58,0,100*,-2,-0.44,-2
N#Cc1nc(COc2ccccc2F)oc1NCc1ccc(F)cc1,5.1,0,28,18,0.89,-7
CCCOc1cccc(C(=O)Nc2cc(NC(=O)c3ccco3)ccc2OC)c1,2.1,-4,49,41*,1,-14
CC(C)Cc1nc2oc3c(NCc4cccnc4)ncnc3c2c2c1CCC2,4.8*,-6,/,-1,0.71,2
CCOC(=O)C(C)Sc1nnc(Cc2cc(=O)[nH]c(=O)[nH]2)n1-c1cccc(OC)c1 (configuration not stated),-0.5,2,-9,32*,-0.73,7
CCc1nc2ccccc2c(=O)n1NC(=O)c1c(O)c2ccccc2[nH]c1=O,-0.67,-5,85*,-4,0.89,-8
COC(=O)c1oc2ccccc2c1N,/,-4,/,-4,0.33,5
O=C(NCc1ccco1)c1cc2sccc2n1Cc1ccccc1,/,/,77*,/,-0.96,/
